Results on 26 compounds are retold here after PubChem BioAssay AID624268 (The Scripps Research Institute Molecular Screening Center, 2012).

The structures appear in SMILES notation. The campaign covered roughly 360,000 compounds. About 1,500 (0.42%) were called active.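 The calls were made as follows: active = inhibition above a per-plate cutoff of the control wells' mean inhibition plus 3 SD (cut at about 5.5% in these data); inactive = the rest.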 The sample as a whole holds a higher share of actives than the screen did.

The subject of this assay is methionyl-tRNA synthetase (Trypanosoma brucei brucei). Kind of assay: inhibition of trypanosome methionyl-tRNA synthetase – biochemical, luminescence, primary screen (AID 624268).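 Also: 0% = DMSO wells median and 100% = median of wells with control inhibitor compound.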 Conditions: purified T. brucei MetRS, ATP depletion, Kinase-Glo luminescence; at 11.9 µM; hits give high values. The gist of the method:
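Dosing: 11.9 µM single point; system: parasite MetRS enzyme; technique: luminescence of leftover ATP; times: 15 min enzyme-compound preincubation, 2 h reaction, 10 min detection, 25 °C; replicates: each compound tested once; read-out basis: percent inhibition relative to median high and low control wells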
In general terms: Kinase-Glo measures the ATP left after a reaction by luminescence.
`Cn1c(=O)c2c(nc(N3CCOCC3)n2CCNC2=NCCC2)n(C)c1=O`: the inhibition was 0.1% (inactive).
Next, `CN1CCN(S(=O)(=O)c2ccc3[nH]cc(C(=O)O)c(=O)c3c2)CC1`: 1.71% (inactive); `O=C(CC(=O)Nc1ccc(Cl)c(Cl)c1)N/N=C/c1ccc(O)cc1`: 10.6% (active).
Next, `COC(=O)CCSc1cc([N+](=O)[O-])cc2c1c(C1OCCS1)nn2-c1ccccc1` (stereo unspecified): -0.2% (inactive).
Regarding `Cc1cc(C)cc(NC(=O)NCc2ccccn2)c1`, the inhibition is -0.48% (inactive).
With `c1ccc2cc3c(NCCN4CCOCC4)ccnc3cc2c1` the figure was 34.1% (active); with `CN(C)CCNC(=O)c1ccc(-c2cn3c(-c4ccc(Oc5ccccc5)cc4)cnc3cn2)cc1`, 0.12% (inactive).
Next, `O=C(Oc1cccc(N2C(=O)C3C4c5ccccc5C(c5ccccc54)C3C2=O)c1)c1ccco1` (stereo unspecified): 0.29% (inactive).
In the case of `O=C(CCCOc1ccc(Cl)cc1Cl)NNC(=O)C1CCC1`, the inhibition is 1.44% (inactive).
As to `CCCn1cc(S(=O)(=O)c2ccc(C)cc2)c(=O)c2cc(OCC)ccc21`, the inhibition is -0.04% (inactive).
With `O=S(=O)(c1ccc(Cl)cc1)c1nc(-c2ccccc2F)oc1NCCN1CCOCC1` the figure was -0.33% (inactive); with `O=C(CSc1nc2ccccc2[nH]1)N/N=C/C=C\c1ccccc1[N+](=O)[O-]`, 9.68% (active); with `COc1ccc(CCNC(=O)COC(=O)C2CCCCC2)cc1`, 0.41% (inactive).
With `O=C(O)CCn1c(O)c(C=C2N=c3ccccc3=N2)sc1=S`, the inhibition is 7.5% (active).
Next, `CCCNC(=O)C1(C)CCN(C(=O)c2ccc(F)cc2Cl)C1` (stereo unspecified): -0.42% (inactive).
With `CC1CN(S(=O)(=O)c2cccc(C(F)(F)F)c2)CN1C(=O)N1CCOCC1` (stereo unspecified) the figure was -0.97% (inactive); with `CC(C)CNC(=O)C1CCCN(S(=O)(=O)c2ccc(-n3cnnn3)cc2)C1` (stereo unspecified), -0.29% (inactive).
Next, `COc1ccc(-n2c(SCC(=O)NCc3cccs3)nnc2-c2ccoc2C)cc1`: -0.5% (inactive).
Consider `CCCNS(=O)(=O)c1ccc2c(c1)CCCN2C(C)=O`, for which the inhibition was -0.19% (inactive).
As to `COc1ccccc1C(=O)N(Cc1ccc(C)o1)C1CCS(=O)(=O)C1` (stereo unspecified), the inhibition was -0.11% (inactive).
With `CCn1c(CSCc2c(Cl)cccc2Cl)n[nH]c1=S` the figure was 0.37% (inactive); with `CCCCCCCC[n+]1cccc(C(=O)N2c3c(nc(N)[nH]c3=O)NC(C)C2C)c1` (stereo unspecified), 14.2% (active).
Next, `C[C@@H]1CN([C@H](C)CO)C(=O)CCCn2cc(nn2)CO[C@H]1CN(C)S(C)(=O)=O`: -1.67% (inactive); `CCOc1ccccc1C1CC(c2ccc(Cl)cc2)Nc2nc(N)nn21` (stereo unspecified): 0.5% (inactive); `O=CN1CCN(C2CC(=O)N(c3ccc4c(c3)OCO4)C2=O)CC1` (stereo unspecified): -2.06% (inactive).
Next, `CCc1nc(C)cn1S(=O)(=O)c1cc([N+](=O)[O-])ccc1Cl`: -0.04% (inactive).

By inhibition is commonly meant the drop in the measured response relative to a control, in per cent.
